In the EternaBench riboswitch data:

Tested on: MS2 coat protein
Assay: apparent Kd, MS2 coat protein; higher = weaker binding; RNA-MaP array; FMN 200 µM where present
Summary of the method: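 Apparent Kd: the median of filtered binding-curve fits from single clusters. Designs were transcribed on Illumina sequencing-chip clusters by stalled E. coli RNA polymerase and titrated with SNAP-549-labelled MS2 coat protein from 0.7 or 1.5 nM, doubling to 3 µM, in 100 mM Tris-HCl pH 7.5, 80 mM KCl, 4 mM MgCl2, BSA, DTT, yeast tRNA and Tween-20. Each series ran without and then with constant ligand, and green signal was normalised to red-channel RNA signal and control-cluster median Fmax.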

[1] = designed as: OFF switch for flavin mononucleotide, no ligand
[2] = ligand present: flavin mononucleotide, designed as: OFF switch for flavin mononucleotide
[3] = designed as: ON switch for flavin mononucleotide, no ligand
[4] = ligand present: flavin mononucleotide, designed as: ON switch for flavin mononucleotide

Sequence | apparent Kd [1] [nM] | apparent Kd [2] [nM] | apparent Kd [3] [nM] | apparent Kd [4] [nM]
CAAUUUAGCGAGAAGGAGCGCCCGUAGGUACAUGAGGAUCACCCAUGUCCUUUGUGCUCUACGCGCUAGGAUAUCGAGAAACAG | 13.5 | 98.7 | – | –
CAAUUUAUAGCAGGAUAUAUAAUACAAUGAUUAAUAGAAGGGUUUAAUACAUGAGGAUCACCCAUGUCAUGUGUCAUAAUAACC | 33.4 | 28.8 | – | –
CACAAUCUAUCUGAGGAUAUCAUGAAAAAAACAUGAGGAUCACCCAUGUGCAGGAAAACUGCAUAUGAGAAGGCAGAUAGAUUGG | – | – | 658 | 28.3
CACACAUGAGGAUCACCCAUGUCGUGGGCGGAAAACUGUGCACAGGAUAUGGUGAGUGCAACUCACCAGAAGGGUGGUCAGGAA | – | – | 122 | 63
CACCGUAACUGAGGAUAUCAAACAUGAGGAUCACCCAUGUAAUAAAUGAGAAUUUCGAAUGUACCUGAGAAGGCAGAAACCGGC | 38 | 48.3 | – | –
CACGGAUAGUAGAAGGGUGACAUGAGGAUCACCCAUGUACACAUGCGUAUUAAAGUAUGUGAUCCACAGGAUAUACUAUCCGUG | – | – | 776 | 93.8
CACGGCUUAGGAUAUACAUGAGGAUCACCCAUGUGGGAAAGCCAAGGCGUGGUAAAGUGUAGAAGGAAGAAGGA | 13.4 | 14.9 | – | –
CACUCACAUGAGGAUCACCCAUGUCCUAGCAGGUCAGGAUAUAGCUCGGAUGCGUUGAGUCUAGAAGGGACAGGUU | – | – | 184 | 63.6
CACUGCAAUGUAGGAUAUCGACUGGAUAACAGUCGAGAAGGACAUGAGGAUCACCCAUGUAAUCCUAAUAAUAAAUAAGCAGUG | 12.1 | 17.8 | – | –
CACUGCAAUGUAGGAUAUCGACUGGAUAACAGUCGAGAAGGACAUGAGGAUCACCCAUGUACUUUGAGUGAAUAAUAAGCAGUG | 16.5 | 59.7 | – | –
CACUGCAAUGUAGGAUAUCGACUGGAUAACAGUCGAGAAGGACAUGAGGAUCACCCAUGUCAUCCUAAUAAUAAAUAAGCAGUG | 15.3 | 19.1 | – | –
CAGAAGUCAGGAUAUCCUGCUCGUCACUUGCGUGAUGAGUAGGAGAAGGGACAUGAGGAUCACCCAUGUAAAGU | 68.9 | 95 | – | –
CAGACCUACGCAGGAUAUCUUGGGUGUUUCAUGGCAAGAGUCGGUACAUGAGGAUCACCCAUGUAAGAGAAGGGCGUUGCUAAA | 404 | 83 | – | –
CAGCACGGAAACAAAGUCUUCGGACAUGAGGAUCACCCAUGUGAGGAUAUGCCUACUAAAAGUAGGCAGAAGGCACGCGUGCUG | 17.1 | 62.6 | – | –
CAGCCCUGAGGAUAUCCAUCCUUGUACAUGAGGAUCACCCAUGUUCUCCUCUGGGCUUUGGGAGAAGGCAGGUAUC | 59.6 | 58.7 | – | –
CAGCCCUGAGGAUAUCCAUCCUUGUACAUGAGGAUCACCCAUGUUUUCCUCUGGGCUUUUGGAGAAGGCAGGUAUC | 78.3 | 82.3 | – | –
CAGCCCUGAGGAUAUCCCUACUUGUACAUGAGGAUCACCCAUGUUCUCCUCUGGGCUUCGGGAGAAGGCAGGUCUC | 14.6 | 16.8 | – | –
CAGCCCUGAGGAUAUCUCAUCUCGCACAUGAGGAUCACCCAUGUUCUUCUCUGGGUUUCGAGAGAAGGCAGGCCUC | 586 | 434 | – | –
CAGCGAAAGCUGAAUCUGUAGAGAGAGGAUAUACGUCAUAAGGUGCAAACAUGAGGAUCACCCAUGUAGAAGGCUCUCUACAGU | 55.8 | 460 | – | –
CAGCGAAAGUAGAAGGCAGUACUGUUACAGUACUGAGGAUAUACAUGAGGAUCACCCAUGUAAUAAAGCUGGAAAUAUAUAAUU | 6.41 | 7.33 | – | –
CAGCGAUAGCUGAACAAUCUAUCUGAGGAUAUUCAUAAAACAUGAGGAUCACCCAUGUGAAAUUGGGAGAAGGCAGAUAGAUUG | – | – | 7.7 | 4.42

Sequence | apparent Kd [1] [nM] | apparent Kd [2] [nM] | apparent Kd [3] [nM] | apparent Kd [4] [nM]
CAGCGCUGUCGAGAGGAUAUGCGGUGAUGGACAUGAGGAUCACCCAUGUUAGCGAUAGCAUUACGGUAGAAGGCUCUACAGCUGC | – | – | 239 | 14.2
CAGCGCUGUUGAGAGGAUAUGCGGUGAUGGACAUGAGGAUCACCCAUGUUAGCGAUAGCAUUACGGUAGAAGGCUCUACAGCUGC | – | – | 18.5 | 12.3
CAGCUACCCAGUAUGGGUAUUUUUACAGAAGGCCAGGCACAUGAGGAUCACCCAUGUCAAGUUAUGGAGGAUAUGUUAGUGUAU | – | – | 8.25 | 4.76
CAGGAUAGAGGAUAUACAUAGAUACAGAUUCGUGUAAUCCUACAUGAGGAUCACCCAUGUAGAAGGCUAUCCUG | 14.8 | 28.5 | – | –
CAGGCCUUAGGAUAUACACGGUGUCGAACGAGCUCCUACACACAUGAGGAUCACCCAUGUAGAAGGAAGGGAUA | 24.6 | 32 | – | –
CAGGCGGAGUCAGGAUAUGCACGGUGGACCUAUGACAUGAGGAUCACCCAUGUUACUACGCCUCAGCAGAAGGGACAACCUCCU | – | – | 88.8 | 7.87
CAGGUAGACUGAGGAUAUACAAUAAACAGCUAGUCUAUCUAGCUGCCCACAUGAGGAUCACCCAUGUAGAAGGCAGUCUGCCUG | 18.1 | 52.5 | – | –
CAGGUAGACUGAGGAUAUACAAUAAACAGCUAGUCUAUCUAGCUGUCCACAUGAGGAUCACCCAUGUAGAAGGCAGUCUGCCUG | 18.9 | 42 | – | –
CAGGUAGACUGAGGAUAUACACUAAACAGCUAGUCUAUCUAGCUGCCUACAUGAGGAUCACCCAUGUAGAAGGCAGUCUGCCUG | 15.8 | 18.2 | – | –
CAGGUCUGAGGAUAUCCAUCUUCAUACAUGAGGAUCACCCAUGUUUACCUCUGGGUUUUCGGAGAAGGCAGUUUUU | 354 | 397 | – | –
CAGGUCUGAGGAUAUCCAUCUUCAUACAUGAGGAUCACCCAUGUUUCCCUCUGGGUUUUCGGAGAAGGCAGUUUUU | 358 | 293 | – | –
CAGUACUGAGGAUAUACAUGAGGAUCACCCAUGUGCUCUAGCUAGGAUACUAGCAUUAGUAGAAGGCAGUACUG | 15 | 136 | – | –
CAGUACUGAGGAUAUACAUGAGGAUCACCCAUGUGCUUUAGCUAGGAUACUAGCAUUAGUAGAAGGCAGUACUG | 12.3 | 21.5 | – | –
CAGUACUGAGGAUAUACAUGAGGAUCACCCAUGUGUCCUAGCUAGGAAACUAGCAUUAGUAGAAGGCAGUACUG | 18.9 | 300 | – | –
CAGUACUGAGGAUAUACAUGAGGAUCACCCAUGUGUUCCAGCUAGGAAACUAGCAAAGGUAGAAGGCAGUACUG | 23.8 | 521 | – | –
CAGUAGAUCCGAGGAUAUACAAUCCGGAAACGGUACAUGAGGAUCACCCAUGUAGAAGGCGGAUCUACAGGUACUAAAGUACCG | 6.37 | 9.59 | – | –
CAGUUAAAAGUGAGGUCUUCGACAUGAGGAUCACCCAUGUACGAGGAUAUGUAAUAUACGGUAUAGCAGAAGGCGUAUGGGUGU | 20.9 | 46.9 | – | –
CAGUUCUGAGGAUAUCCAUCCUCCUACAUGAGGAUCACCCAUGUUUCCCUCUGGGUUUUCGGAGAAGGCAGUUAUU | 321 | 556 | – | –
CAUAACUUUUCUCAUGUAAACAUGAGGAUCACCCAUGUAAUGAGAAGGAGGCGGCAGAGAGCAUCCUAGGAUAUCAGAAUUGUU | 7.02 | 6.74 | – | –
CAUACACAUGAGGAUCACCCAUGUGAGGAUAUGCGUACGUUGUCCGUAGGCGACGUGCGCAGAAGGCGCAAGGU | 63.3 | 81 | – | –
CAUACAGUAGUCAGGAUAUUGGAAGAGACACGGAACGAGAAGGGACAUGAGGAUCACCCAUGUAUACUGUAAAG | 26.8 | 22.6 | – | –
